Measured values from different studies.
Each line is one published result; the experiments were not run side by side.
MAL12: Alpha-glucosidase MAL12 (MAL12, Saccharomyces cerevisiae S288c, UniProt P53341)
BUB1: Mitotic checkpoint serine/threonine-protein kinase BUB1 (BUB1, Homo sapiens, UniProt O43683)
MAP3K7: Mitogen-activated protein kinase kinase kinase 7 (MAP3K7, Homo sapiens, UniProt O43318)

`COc1cc2c3c(c1OC)-c1c(OC)ccc(NC(C)=O)c1CC3N(C)CC2` (stereo not shown) gave an inhibition of 10% (Alpha-1A adrenergic receptor (ADRA1A, Homo sapiens, UniProt P35348); ligand displacement; radioligand; 10 µM).
The inhibition of `CCCCCCCCCCCCCC(=O)OCC(C)(C)CC1=C(O)C(=O)c2ccccc2C1=O` is reported as over 70% (MAL12; enzyme activity; inhibitor; 50 µM).
`O=c1c(O)c(-c2ccc(O)cc2)oc2cc(O)cc(O)c12` has an inhibition of 39.8% (MAL12; enzyme activity; inhibitor; absorbance; 50 µM).
For `COc1ccc2oc(-c3ccc4nc(N)oc4c3)c/c(=N\c3ccccc3NC(=O)CCN)c2c1`, the remaining binding was 99% (Bone morphogenetic protein receptor type-1B (BMPR1B, Homo sapiens, UniProt O00238); binding; 1 µM).
`O=c1cc(-c2ccc(O)c(O)c2)oc2c(Br)c(O)c(Br)c(O)c12` gave an inhibition of 95.1% (MAL12; enzyme activity; inhibitor; absorbance; 50 µM).
For `C#Cc1cc(-c2cc(Nc3nc(N[C@@H](C)c4ccc(F)cn4)ncc3Cl)n[nH]2)ccc1C=O`, the inhibition was 35% (BUB1; enzyme activity; inhibitor; 0.2 µM).
`C#Cc1cnc(Nc2ccnc(CO)c2)nc1Nc1ccccc1S(C)(=O)=NC#N` (stereo not shown) gave a remaining activity of 78.9% (MAP3K7; enzyme activity; inhibitor; 1 µM).
With `O=c1cc(-c2ccccc2)oc2cc(O)cc(O)c12` the inhibition was 31.2% (MAL12; enzyme activity; inhibitor; absorbance; 50 µM).
For `C#Cc1cnc(Nc2ccc(CO)cc2)nc1Nc1ccccc1C(=O)NC`, the remaining activity was 76.9% (MAP3K7; enzyme activity; inhibitor; 1 µM).
The remaining binding of `CCCCC(=O)Nc1ccc(-c2ccc3ncn(CCC)c(=O)c3c2)cn1` is reported as 100% (Wee1-like protein kinase 2 (WEE2, Homo sapiens, UniProt P0C1S8); binding; competition with immobilised ligand; 0.5 µM).
With `CS(=O)(=NC#N)c1ccccc1Nc1nc(Nc2ccnc(CO)c2)ncc1Cl` (stereo not shown) the remaining activity was 80.5% (MAP3K7; enzyme activity; inhibitor; 1 µM).
With `C1=C/COCc2cc(ccc2OCCN2CCCC2)Nc2nccc(n2)-c2cccc(c2)COC/1` the remaining binding was 91% (BUB1; binding; 0.1 µM).
`COc1cc(O)c2c(c1)O[C@H](c1ccccc1)CC2=O` has an inhibition of 15.1% (MAL12; enzyme activity; inhibitor; absorbance; 50 µM).
